Reference: article PMC6541390 (Biochemistry, 2010)
Where “and” joins values, the source holds several entries; their conditions need not be identical. Identical values can stand only once. Like-named read-outs stand apart in the source and are kept apart here.

What was measured:
[1] = target: T1, Escherichia coli biotin synthase (BS) (Escherichia coli, UniProt P12996); assay: Screen for BS inhibition by products and product-related compounds; format: biochemical; settings: for inhibition of BS in the screen: inhibitor 500 μM alone, AdoMet 100 μM, BS 25 μM, 30 min, 37 °C
In short: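 Anaerobic: BS (25 μM) in 50 mM Tris-HCl, 100 mM KCl, 5 mM DTT, pH 8.0, reconstituted 5 min with Na2S and FeCl3 (200 μM each). Flavodoxin 25 μM, its NADP+ reductase 4 μM, NADPH 1 mM and DTB 50 μM added for 5 min, then AdoMet 100 μM and candidate (500 μM). 30 min, 37 °C; biotin, dAH, MDTB by HPLC; duplicates averaged, normalised to no-inhibitor sample.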

[2] = target: T1, Escherichia coli biotin synthase (BS); format: biochemical; settings: for Ki: BS 25 μM, 30 min, 37 °C
[3] = target: T1, Escherichia coli biotin synthase (BS); assay: Equilibrium UV/visible titration of AdoHcy binding to reconstituted BS
[4] = target: T1, Escherichia coli biotin synthase (BS); assay: Titration of BS active sites with AdoHcy in the activity assay; format: biochemical; settings: extrapolation of the initial linear part of the inhibition curve
[5] = target: T1, Escherichia coli biotin synthase (BS); assay: Effect of MTA nucleosidase on BS activity in the presence of inhibitors; format: biochemical
[6] = target: T2, E. coli MTAN (5′-methylthioadenosine/S-adenosyl-L-homocysteine nucleosidase) (Escherichia coli, UniProt P0AF12); settings: identical assay conditions; ref Lee et al. (32); cited from earlier work
[7] = test system: E. coli cytosine 5-methyltransferase; settings: cited from earlier work
[8] = target: rat catechol O-methyltransferase; settings: cited from earlier work
[9] = target: PFL activase (Escherichia coli, UniProt P0A9N4); settings: at 100 μM AdoMet; cited from earlier work
[10] = target: T1, Escherichia coli biotin synthase (BS); assay: BS activity at varying AdoMet concentration, commercial versus pure AdoMet; format: biochemical; settings: enzymatically synthesized AdoMet, Michaelis-Menten fit; BS 25 μM
[11] = target: T1, Escherichia coli biotin synthase (BS); settings: read-out: Kd AdoMet; cited from earlier work
[12] = cited from earlier work
[13] = target: T2, E. coli MTAN (5′-methylthioadenosine/S-adenosyl-L-homocysteine nucleosidase); assay: MTA/AdoHcy nucleosidase activity assay; format: biochemical
[14] = test system: BS; settings: 30 μM dAH, 90 min assay; cited from earlier work
[15] = target: E. coli BS (Escherichia coli, UniProt P12996); settings: high AdoMet concentration, 3 h at 37 °C; cited from earlier work
[16] = target: DNA methyltransferases; settings: binding cooperatively with DNA; cited from earlier work
[17] = Ki, inhibitor alone, competitive with AdoMet

T1 sequence (P12996 whole entry): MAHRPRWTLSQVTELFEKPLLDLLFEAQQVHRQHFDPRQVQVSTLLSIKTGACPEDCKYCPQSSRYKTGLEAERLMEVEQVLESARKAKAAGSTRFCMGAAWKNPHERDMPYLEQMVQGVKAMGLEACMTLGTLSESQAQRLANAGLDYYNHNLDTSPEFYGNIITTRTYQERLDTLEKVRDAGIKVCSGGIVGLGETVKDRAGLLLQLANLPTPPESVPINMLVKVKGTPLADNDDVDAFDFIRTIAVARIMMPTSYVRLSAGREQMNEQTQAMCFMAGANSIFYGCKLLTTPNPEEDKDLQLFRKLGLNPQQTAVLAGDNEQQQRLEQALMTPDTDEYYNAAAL
T2 sequence (P0AF12 whole entry): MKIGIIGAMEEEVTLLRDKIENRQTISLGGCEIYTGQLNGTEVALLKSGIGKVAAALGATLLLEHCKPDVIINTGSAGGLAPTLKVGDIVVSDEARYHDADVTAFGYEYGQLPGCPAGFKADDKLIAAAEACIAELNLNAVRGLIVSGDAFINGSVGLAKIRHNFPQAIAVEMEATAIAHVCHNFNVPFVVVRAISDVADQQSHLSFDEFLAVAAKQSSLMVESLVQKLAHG
Chain of PFL activase (P0A9N4 2-246): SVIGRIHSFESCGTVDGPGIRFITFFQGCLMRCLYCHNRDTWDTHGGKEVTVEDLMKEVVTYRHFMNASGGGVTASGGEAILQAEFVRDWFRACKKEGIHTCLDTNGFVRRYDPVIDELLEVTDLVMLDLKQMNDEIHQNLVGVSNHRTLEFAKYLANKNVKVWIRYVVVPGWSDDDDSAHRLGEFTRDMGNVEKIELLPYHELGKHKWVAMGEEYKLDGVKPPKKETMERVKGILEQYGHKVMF
Chain of E. coli BS (P12996 whole entry): as the sequence (P12996 whole entry) above

## 5′-methylthioadenosine [MTA]
[1]
  inhibition of BS in the screen: not an inhibitor

## C[S+](CC[C@H](N)C(=O)[O-])C[C@H]1O[C@@H](n2cnc3c(N)ncnc32)[C@H](O)[C@@H]1O (stereo partly drawn) [(R,S)-AdoMet]
[1]; heat-racemized AdoMet, 55 μM (R,S)-AdoMet and 100 μM (S,S)-AdoMet
  decrease of biotin production: ~15%

## Nc1ncnc2c1ncn2[C@@H]1O[C@H](CSCC[C@H](N)C(=O)O)[C@@H](O)[C@H]1O [AdoHcy, S-adenosyl-L-homocysteine]
[2]; Ki AdoHcy, fit to eq 1 with a, b, c = 1 and d = 0, AdoMet 100-500 μM
  Ki: ≤ 0.65 µM and 0.4 to 1.2 µM and < 0.65 µM and 0.65 µM
[1]
  inhibition of BS in the screen: no detectable biotin produced
[1]; inhibitor 500 μM, 30 min assay
  level of MDTB intermediate relative to control: less MDTB than the control sample
[3]
  Kd: 0.54 ± 0.15 µM
[3]; equilibrium titration, BS 50 μM
  AdoHcy binding sites per BS dimer: 1.5 sites per dimer
[3]; read-out: koff, inhibitor dissociation
  koff: ≥ 10 s⁻¹
[4]
  AdoHcy equivalents (sites) per BS dimer for complete inhibition: 0.85 equiv per dimer
[5]; MTAN 200 nM
  BS activity on addition of MTAN: only partially restored
[5]; inhibitor 50 μM (each), without MTAN, BS 25 μM, 37 °C
  decrease of BS activity: ~ 95%
[6]
  kcat: 2.6 s⁻¹
[7]
  Ki: 14 µM
[8]
  Ki: 50 µM
[9]
  IC50: ~20 µM

## C[S+](CC[C@H](N)C(=O)[O-])C[C@H]1O[C@@H](n2cnc3c(N)ncnc32)[C@H](O)[C@@H]1O (stereo partly drawn) [AdoMet, S-adenosyl-L-methionine]
[10]
  Vmax: 0.52 µM/min
[11]
  Kd: 2.3 µM
[12]; 37 °C
  t½ of spontaneous racemization at the sulfonium center: 107 h
[12]; physiological conditions
  t½ of spontaneous degradation to MTA: 42 h

## NC(CCS)C(=O)O (centres unmarked) [Homocysteine]
[1]
  inhibition of BS in the screen: not an inhibitor

## O=C(O)CCCC[C@@H]1SC[C@@H]2NC(=O)N[C@@H]21 [biotin]
[1]
  inhibition of BS in the screen: neither biotin nor iminobiotin, the guanido analogue of biotin, is a significant inhibitor

## C[C@H]1O[C@@H](n2cnc3c(N)ncnc32)[C@H](O)[C@@H]1O [dAH, 5′-deoxyadenosine]
[2]; [17]
  Ki: 20 µM
[2]; excess methionine
  enhancement of dAH inhibition by cooperative binding with methionine: 3 fold
[1]
  inhibition of BS in the screen: inhibitors
[1]; inhibitor 500 μM, 30 min assay
  concentration of MDTB intermediate relative to the control sample: 3–4 times
[13]
  turnover rate (kcat) faster than with AdoHcy: 2 fold
  turnover rate (kcat) faster than with MTA: 1.7 fold
  weaker affinity (Km) for MTA nucleosidase as compared to MTA: 5.8 fold
[13]; MTAN 12 nM, 50 mM sodium phosphate pH 7.5
  kcat: 5.1 s⁻¹
[14]
  inhibition of biotin production: ~ 90%
[15]
  IC50: ~400 µM

## N=C1N[C@H]2[C@H](CS[C@H]2CCCCC(=O)O)N1 [iminobiotin]
[1]
  inhibition of BS in the screen: neither biotin nor iminobiotin, the guanido analogue of biotin, is a significant inhibitor

## CSCC[C@H](N)C(=O)O [methionine]
[2]; [17]
  Ki: 100 µM
[1]
  inhibition of BS in the screen: inhibitors

## Nc1ncnc2c1ncn2[C@@H]1O[C@H](C[C@@H](N)CC[C@H](N)C(=O)O)[C@@H](O)[C@H]1O [sinefungin]
[2]; [17]
  Ki: 40 to 140 µM and 75 µM
[1]
  inhibition of BS in the screen: inhibitor with a decrease in activity comparable to that observed for dAH
[1]; inhibitor 500 μM, 30 min assay
  level of MDTB intermediate relative to control: less MDTB than the control sample
[16]
  Ki: ~0.01 µM
